Compound activity deposited in PubChem by several laboratories.
MT1-MMP act inh: MT1-MMP (human) activation inhibition | AID 651647 | 360,000 tested, 0.061% active | P50281 | GFP/RFP ratio change, % at 20 µM | HT1080 RFP-PRO-GFP cells, GFP/RFP ratio fluorescence, overnight; percent of plate control window, DMSO zero;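 active = GFP/RFP ratio change of at least 30% with cell ATP level not reduced by more than half and red fluorescence within 50% of control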
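Material: RFP-PRO-GFP reporter HT1080 cells. Dosing: single-point 20 µM compound, 1% DMSO. Controls: DMSO and RFP-L50D-GFP cell wells. Timing: cells overnight before dosing, compound overnight, 37 °C, 5% CO2. Measure: GFP/RFP fluorescence ratio.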
ADAM17 inh: ADAM17 inhibition, QFRET primary screen; P78536; recombinant ADAM17, EDANS/DABCYL FRET peptide cleavage; inhibition, % at 6.95 µM; 370,000 tested, 0.83% active; AID 720648;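 active = inhibition above the mean of compounds lying between control limits plus 3 SD, set per campaign, cut at about 8.5% in these data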
Target sequence (P78536 215-824 limits assumed): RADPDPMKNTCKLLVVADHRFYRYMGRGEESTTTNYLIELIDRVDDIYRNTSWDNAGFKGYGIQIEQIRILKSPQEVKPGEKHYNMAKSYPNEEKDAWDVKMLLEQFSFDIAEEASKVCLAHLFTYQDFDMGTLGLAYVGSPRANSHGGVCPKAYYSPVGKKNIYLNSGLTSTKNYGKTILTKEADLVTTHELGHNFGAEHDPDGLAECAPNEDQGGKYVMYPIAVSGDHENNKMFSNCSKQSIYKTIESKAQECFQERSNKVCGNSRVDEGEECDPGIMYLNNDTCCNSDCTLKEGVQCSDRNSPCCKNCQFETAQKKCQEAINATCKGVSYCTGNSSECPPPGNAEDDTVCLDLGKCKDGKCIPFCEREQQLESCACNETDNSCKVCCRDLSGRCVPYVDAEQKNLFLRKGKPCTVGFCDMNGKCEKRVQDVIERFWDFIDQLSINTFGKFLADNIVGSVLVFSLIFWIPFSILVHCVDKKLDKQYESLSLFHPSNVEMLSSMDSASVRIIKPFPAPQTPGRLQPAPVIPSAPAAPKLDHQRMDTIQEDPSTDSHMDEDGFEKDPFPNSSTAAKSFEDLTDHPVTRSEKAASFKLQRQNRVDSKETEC
SKN-1 inh: inhibitors of C. elegans SKN-1; C. elegans VP596 Pgst-4::GFP/RFP ratio, acrylamide-induced, 24 h; inhibition, % at 21.8 µM; 360,000 tested, 0.49% active; AID 624304;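 active = interference check ratio from 0.5 to 1.5 plus GFP to RFP signal ratio inhibition reaching or exceeding a fixed threshold, cut at about 30% in these data, passing the limit was not always enough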
ADAM10 inh: inhibits human ADAM10; O14672; recombinant ADAM10, EDANS/DABCYL FRET peptide cleavage, 3 h; inhibition, % at 7 µM; 370,000 tested, 0.62% active;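 active = inhibition above a per-campaign cutoff equal to the mean of compounds falling between control-based bounds plus 3 SD, cut at about 20% in these data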
MPTP block: blocks calcium-induced mitochondrial swelling. isolated mouse mitochondria, Ca2+ swelling absorbance, 30 min. inhibition, % at 10 µM. 360,000 tested, 1.4% active. AID 602449;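 active = inhibition of 50% or more, scaled per plate between neutral and stimulator controls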
NR3A LBD binder: NR3A (human) ligand-binding domain modulation. 340,000 tested, 2.5% active. Tm shift relative to glycine control, % at 25 µM. NR3A LBD differential scanning fluorimetry, Tm shift; 0% = protein alone, 100% = glycine-bound protein. AID 1259313;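 active = melting temperature shift of at least 10% of the positive control shift, at one fixed dose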
ADAM10 counter: counter-screen for ADAM17 exosite inhibitors: inhibitors of human ADAM10 | shares compounds with ADAM17 inh | recombinant ADAM10, EDANS/DABCYL FRET peptide cleavage, 3 h | inhibition, % at 6.95 µM | 2,900 tested, 47% active | AID 743256;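 active = mean inhibition over the triplicate runs exceeds the activity threshold set in the earlier primary screen, cut at about 20% in these data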
ADAM17 confirm: human ADAM17 inhibition, confirmation. shares compounds with ADAM17 inh. recombinant ADAM17, EDANS/DABCYL QFRET peptide cleavage. inhibition, % at 6.95 µM. 2,900 tested, 65% active. AID 743257;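 active = mean inhibition across replicates above the hit cutoff set in the primary screen, cut at about 8.5% in these data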
Each line names hits and unclear results; the compound was inactive in the other large screens (follow-up assays come after a bar, where shown); ! = not confirmed by another sample. Most compounds without a hit are left out; they make up all but 4.7% or so of the library.

CCOC(=O)Cc1csc(NC(=O)c2sc3nc4ccc(CC)cc4cc3c2N)n1	none
CC(C(=O)O)C(=O)O	none
O=C(COC(=O)c1ccc(O)cc1O)Nc1cc(-c2ccccc2)nn1-c1ccccc1	ADAM17 inh 8.8, NR3A LBD binder 25 | ADAM10 counter 24 | ADAM17 confirm 16
COc1ccc(S(=O)(=O)NCC(c2ccco2)N2CCc3ccccc32)cc1 (configuration not stated)	ADAM17 inh 14 | ADAM10 counter inactive | ADAM17 confirm 12
Cc1ccc(S(=O)(=O)N(C)CC(O)Cn2c3ccccc3c3ccccc32)cc1 (configuration not stated)	ADAM17 inh 11 | ADAM10 counter 21 | ADAM17 confirm 11
Cc1cccc(CSCCNC(=O)c2ccc(N(C)S(=O)(=O)c3ccccc3)cc2)c1	ADAM17 inh 10.5 | ADAM10 counter 23.4 | ADAM17 confirm 11.6
Cc1[nH]c2ccccc2c1/C=N/Nc1ccc([N+](=O)[O-])cc1	ADAM17 inh 10.4, NR3A LBD binder 25.4 | ADAM10 counter inactive | ADAM17 confirm inactive
CCOc1ccc(CCN2C(=S)N([C@@H](CC(C)C)CN3CCCC3CN3C(=S)NC[C@@H]3CC(C)C)C[C@@H]2Cc2ccc(O)cc2)cc1 (some centres not stated)	none
CCN(CC(O)CON=C1c2ccccc2-c2ccccc21)S(=O)(=O)c1ccc(Cl)cc1 (configuration not stated)	none
Cc1onc(-c2ccc(Cl)cc2)c1-c1ccn(S(=O)(=O)c2ccccc2)n1	ADAM17 inh 13.7 (no result: MT1-MMP act inh, SKN-1 inh, MPTP block, NR3A LBD binder) | ADAM10 counter inactive | ADAM17 confirm 10.3
O=C(Nc1cccc(Oc2ccccc2)c1)C1Cc2c(-c3cccc(F)c3)ccnc2O1 (configuration not stated)	ADAM17 inh 14.7 (no result: NR3A LBD binder) | ADAM10 counter inactive | ADAM17 confirm 10.9
N#CCC(CNc1ncc(C(F)(F)F)cc1Cl)OC(=O)c1ccc(Cl)cc1 (configuration not stated)	ADAM17 inh 8.7, NR3A LBD binder 10.9 | ADAM10 counter 35.0 | ADAM17 confirm 15.9
CN(CC(O)CON=C1c2ccccc2-c2ccccc21)S(=O)(=O)c1ccc(Br)cc1 (configuration not stated)	ADAM17 inh 8.8 | ADAM10 counter 23 | ADAM17 confirm 14
O=c1ccc(NS(=O)(=O)c2ccc(Cl)cc2)cn1Cc1ccc(Cl)c(Cl)c1	none
O=C(Nc1ccc2c(c1)OCCO2)c1ccc(Cl)c(Cl)c1	none
Cc1[nH]n(C(N)=S)c(=O)c1N=Nc1ccc([N+](=O)[O-])cc1Cl	none
C=C(C)COc1ccc(-c2n[nH]c(C)c2-c2ccc(Br)cc2)c(O)c1	ADAM17 inh 11.2, NR3A LBD binder 32.2 | ADAM10 counter 22.1 | ADAM17 confirm 12.4
CC(CCc1ccccc1)NC(=O)C(Cc1ccccc1)NS(=O)(=O)c1cccs1 (configuration not stated)	ADAM17 inh 9.8 | ADAM10 counter 21 | ADAM17 confirm 9.3
CCCCNS(=O)(=O)CCNCc1ccc(OC)cc1	none
CCC1C(=NO)C(CC)C(c2ccccc2)NC1c1ccccc1 (configuration not stated)	ADAM17 inh 17.1 | ADAM10 counter inactive | ADAM17 confirm 10.2
Cc1cc(C(=O)Cn2nc(C(=O)O)c3ccccc3c2=O)c(C)n1CCc1ccc(Cl)cc1	none
COc1cc(C(=O)N2CCN(c3cccc(Cl)c3)CC2)ccc1OCC(=O)N1CCOCC1	none (no result: NR3A LBD binder)
COC(=O)c1c(C)oc2ccc(N(C(=O)c3ccncc3)S(=O)(=O)c3ccc(C)cc3)cc12	none (no result: ADAM17 inh, ADAM10 inh)
CCOc1ccc(NS(=O)(=O)c2cc(NC(=O)CCC(=O)c3cccs3)ccc2Cl)cc1	ADAM17 inh 9.1 | ADAM10 counter inactive | ADAM17 confirm 10
COC(=O)C1=C(C)N(c2cccc(C)c2)C(=O)/C1=C\c1cccs1	ADAM17 inh 8.7 | ADAM10 counter inactive | ADAM17 confirm inactive
Cc1cccc(NCCC(=O)c2ccc(Br)cc2)c1	none
CCN(CC)c1ccc(S(=O)(=O)N2CCOCC2)cc1NC(=O)COC(=O)/C=C/c1ccccc1	ADAM17 inh 8.8 | ADAM10 counter inactive | ADAM17 confirm 11
CCOc1ccc(N=Nc2c(=O)[nH]n3c(=O)cc(C)[nH]c23)cc1	ADAM17 inh 10.2 | ADAM10 counter inactive | ADAM17 confirm 11.9
C(=C\c1ccccc1)/CN1CCN(C(c2cccs2)c2nnnn2Cc2ccccc2)CC1 (configuration not stated)	none (no result: NR3A LBD binder)
CS(=O)c1ccccc1-c1nc(-c2ccc([N+](=O)[O-])cc2)no1 (configuration not stated)	ADAM17 inh 10.8 | ADAM10 counter 22.3 | ADAM17 confirm inactive
S=C1NC(C23CC4CC(CC(C4)C2)C3)=CC(c2ccc3c(c2)OCO3)N1 (configuration not stated)	none
CC(C)CCNC(=O)c1cccc(S(=O)(=O)N2CCc3ccccc32)c1	none
COc1ccc2nc(NC(=O)/C=C/c3ccc4c(c3)OCO4)sc2c1	none (no result: MT1-MMP act inh, SKN-1 inh, MPTP block, NR3A LBD binder)
O=C1CCCc2c1cnc1ncnn21	none
Cc1ccc(NS(=O)(=O)c2ccc(NS(=O)(=O)c3cccs3)cc2)cc1	none
COC(=O)c1ccccc1NC(=O)CSc1nc(Nc2ccccc2)nc(N2CCOCC2)n1	ADAM17 inh 8.7 | ADAM10 counter inactive | ADAM17 confirm 9.1
COc1ccc(CCNc2ncnc3[nH]ncc23)cc1OC	none
CN(CC(=O)Nc1ccc(Cl)cc1F)C1CCS(=O)(=O)C1 (configuration not stated)	none
CCN1C(=O)c2cccc3c(NC(=O)c4ccc5c(c4)OCCO5)ccc1c23	ADAM17 inh 9.5 (no result: MT1-MMP act inh) | ADAM10 counter inactive | ADAM17 confirm inactive
COc1cccc(C(NC(C)=O)c2nc(-c3ccc4ccccc4c3)cs2)c1 (configuration not stated)	ADAM17 inh 11.6 (no result: NR3A LBD binder) | ADAM10 counter inactive | ADAM17 confirm 11.3
Cc1ccc(-c2nnn(CCC(=O)N3CCCCC3C)n2)cc1 (configuration not stated)	ADAM17 inh 9.5 | ADAM10 counter inactive | ADAM17 confirm inactive
Cc1cc(=O)n2[nH]c(=O)c(N=Nc3ccccc3)c2[nH]1	none
CC(=O)C1=CCC(c2ccc(Cl)cc2)N(S(=O)(=O)c2ccc(C)cc2)C1 (configuration not stated)	ADAM17 inh 12! (no result: NR3A LBD binder) | ADAM10 counter inactive | ADAM17 confirm inactive
